Active and inactive are the calls of the source. The rule behind the calls is not given here.
Columns and labels:
518A2 = test: Growth inhibition of human 518A2 cells at 30 uM after 96 hrs by SRB assay; format: functional, cell-based
In short: (§1)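 Same SRB set-up: RPMI 1640 with 10% FBS at 37 °C, 5% CO2, and a 96 h exposure starting 24 h after seeding (DMSO or DMF ≤0.5% final). Percent viable cells relative to untreated controls is read at 30 µM, the top concentration of the 0–30 µM dilution series. Cells were fixed with TCA, stained with SRB and read at 570 nm; ≥3 independent experiments.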

A-431 [1] = test: Growth inhibition of human A431 cells at 30 uM after 96 hrs by SRB assay; format: functional, cell-based; in short: as §1
FaDu [2] = test: Growth inhibition of human FADU cells at 30 uM after 96 hrs by SRB assay; format: functional, cell-based; in short: as §1
A549 [3] = test: Growth inhibition of human A549 cells at 30 uM after 96 hrs by SRB assay; format: functional, cell-based; in short: as §1
A2780 [4] = test: Growth inhibition of human A2780 cells at 30 uM after 96 hrs by SRB assay; format: functional, cell-based; in short: as §1
DLD-1 [5] = test: Growth inhibition of human DLD1 cells at 30 uM after 96 hrs by SRB assay; format: functional, cell-based; in short: as §1
HCT-8 [6] = test: Growth inhibition of human HCT8 cells at 30 uM after 96 hrs by SRB assay; format: functional, cell-based; in short: as §1
HCT-116 [7] = test: Growth inhibition of human HCT116 cells at 30 uM after 96 hrs by SRB assay; format: functional, cell-based; in short: as §1
HT-29 [8] = test: Growth inhibition of human HT-29 cells at 30 uM after 96 hrs by SRB assay; format: functional, cell-based; in short: as §1
SW480 [9] = test: Growth inhibition of human SW480 cells at 30 uM after 96 hrs by SRB assay; format: functional, cell-based; in short: as §1
8505C [10] = test: Growth inhibition of human 8505C cells at 30 uM after 96 hrs by SRB assay; format: functional, cell-based; in short: as §1
SW-1736 [11] = test: Growth inhibition of human SW1736 cells at 30 uM after 96 hrs by SRB assay; format: functional, cell-based; in short: as §1
Homo sapiens = organism: Homo sapiens; test: Growth inhibition of human Liposarcoma cells at 30 uM after 96 hrs by SRB assay; format: functional; in short: as §1
A2780 [12] = test: Cytotoxicity against human A2780 cells after 96 hrs by SRB assay; format: functional, cell-based; conditions: A2780, 96 h
In short: (§2)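 Monolayer cells grown in RPMI 1640 with 10% heat-inactivated FBS and penicillin/streptomycin at 37 °C, 5% CO2. Cells were seeded and, after 24 h, exposed to serial dilutions (0–30 µM; DMSO or DMF ≤0.5% final) for 96 h. They were then fixed with 10% TCA at 4 °C, stained with 0.4% SRB and dissolved in 10 mM Tris, with absorbance read at 570 nm. IC50 comes from semi-log dose–response curves of survival versus untreated controls, from ≥3 independent experiments.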

HCT-116 [13] = test: Cytotoxicity against human HCT116 cells after 96 hrs by SRB assay; format: functional, cell-based; conditions: HCT-116, 96 h; in short: as §2
SW-1736 [14] = test: Cytotoxicity against human SW1736 cells after 96 hrs by SRB assay; format: functional, cell-based; conditions: SW-1736, 96 h; in short: as §2
A253 = test: Growth inhibition of human A253 cells at 30 uM after 96 hrs by SRB assay; format: functional, cell-based; in short: as §1
[15] = Cytotoxicity against human 518A2 cells after 96 hrs by SRB assay; format: functional, cell-based; conditions: 518A2, 96 h; in short: as §2
A-431 [16] = test: Cytotoxicity against human A431 cells after 96 hrs by SRB assay; format: functional, cell-based; conditions: A-431, 96 h; in short: as §2
[17] = Cytotoxicity against human A253 cells after 96 hrs by SRB assay; format: functional, cell-based; conditions: A253, 96 h; in short: as §2
HCT-8 [18] = test: Cytotoxicity against human HCT8 cells after 96 hrs by SRB assay; format: functional, cell-based; conditions: HCT-8, 96 h; in short: as §2
HT-29 [19] = test: Cytotoxicity against human HT-29 cells after 96 hrs by SRB assay; format: functional, cell-based; conditions: HT-29, 96 h; in short: as §2
SW480 [20] = test: Cytotoxicity against human SW480 cells after 96 hrs by SRB assay; format: functional, cell-based; conditions: SW480, 96 h; in short: as §2
8505C [21] = test: Cytotoxicity against human 8505C cells after 96 hrs by SRB assay; format: functional, cell-based; in short: as §2
MCF7 = test: Cytotoxicity against human MCF7 cells after 96 hrs by SRB assay; format: functional, cell-based; conditions: MCF7, 96 h; in short: as §2
[22] = Cytotoxicity against human Liposarcoma cells after 96 hrs by SRB assay; format: functional, cell-based; in short: as §2
A549 [23] = test: Cytotoxicity against human A549 cells after 96 hrs by SRB assay; format: functional, cell-based; conditions: A549, 96 h; in short: as §2
FaDu [24] = test: Cytotoxicity against human FADU cells after 96 hrs by SRB assay; format: functional, cell-based; in short: as §2
DLD-1 [25] = test: Cytotoxicity against human DLD1 cells after 96 hrs by SRB assay; format: functional, cell-based; conditions: DLD-1, 96 h; in short: as §2

Row | SMILES | growth inhibition (GI) (518A2) | growth inhibition (GI) (A-431 [1]) | growth inhibition (GI) (FaDu [2]) | growth inhibition (GI) (A549 [3]) | growth inhibition (GI) (A2780 [4]) | growth inhibition (GI) (DLD-1 [5]) | growth inhibition (GI) (HCT-8 [6]) | growth inhibition (GI) (HCT-116 [7]) | growth inhibition (GI) (HT-29 [8]) | growth inhibition (GI) (SW480 [9]) | growth inhibition (GI) (8505C [10]) | growth inhibition (GI) (SW-1736 [11]) | growth inhibition (GI) (Homo sapiens) | IC50 (A2780 [12]) | IC50 (HCT-116 [13]) | IC50 (SW-1736 [14]) | growth inhibition (GI) (A253) | IC50 (A-431 [16]) | IC50 (HCT-8 [18]) | IC50 (MCF7) | further results
1 | C=C(C)[C@@H]1CC[C@]2([C@@H]3O[C@@]34CCOC4=O)CC[C@]3(C)[C@H](CC[C@@H]4[C@@]5(C)CC[C@H](OC(C)=O)C(C)(C)[C@@H]5CC[C@]43C)[C@@H]12 | inactive | inactive | inactive | inactive | inactive | inactive | inactive | inactive | inactive | inactive | inactive | inactive | inactive |  |  |  |  |  |  |  | 
2 | C=C(C)[C@@H]1CC[C@]2([C@@H]3O[C@H]3C(=O)OC)CC[C@]3(C)[C@H](CC[C@@H]4[C@@]5(C)CC[C@H](OC(C)=O)C(C)(C)[C@@H]5CC[C@]43C)[C@@H]12 | inactive | inactive | inactive | inactive |  | inactive | inactive |  | inactive | inactive | inactive |  | inactive | 12.3 µM | 18.1 µM | 17.6 µM | inactive |  |  |  | 
3 | C=C(C)[C@@H]1CC[C@]2([C@H](O)CC(=O)OCC)CC[C@]3(C)[C@H](CC[C@@H]4[C@@]5(C)CC[C@H](OC)C(C)(C)[C@@H]5CC[C@]43C)[C@@H]12 | inactive | inactive | inactive | inactive | inactive | inactive | inactive | inactive | inactive | inactive | inactive | inactive | inactive |  |  |  | inactive |  |  |  | 
4 | C=C(C)[C@@H]1CC[C@]2([C@@H]3CO3)CC[C@]3(C)[C@H](CC[C@@H]4[C@@]5(C)CC[C@H](O)C(C)(C)[C@@H]5CC[C@]43C)[C@@H]12 |  |  | inactive | inactive |  | inactive |  |  |  |  |  | inactive |  | 28.2 µM | 19.9 µM |  |  | 20.1 µM | 20.6 µM | 23.6 µM | IC50 [15]: 26.8 µM; IC50 [17]: 18.8 µM; IC50 (HT-29 [19]): 15.4 µM; IC50 (SW480 [20]): 16.2 µM; IC50 (8505C [21]): 22.3 µM; IC50 [22]: 22.4 µM
5 | C=C(C)[C@@H]1CC[C@]2(/C=C/C(=O)OCC)CC[C@]3(C)[C@H](CC[C@@H]4[C@@]5(C)CC[C@H](OC(C)=O)C(C)(C)[C@@H]5CC[C@]43C)[C@@H]12 | inactive | inactive | inactive | inactive | inactive | inactive | inactive | inactive | inactive | inactive | inactive | inactive | inactive |  |  |  | inactive |  |  |  | 
6 | C=C(C)[C@@H]1CC[C@]2(/C=C3\CCOC3=O)CC[C@]3(C)[C@H](CC[C@@H]4[C@@]5(C)CC[C@H](OC(C)=O)C(C)(C)[C@@H]5CC[C@]43C)[C@@H]12 | inactive |  | inactive | inactive | inactive | inactive | inactive |  | inactive | inactive | inactive |  | inactive |  | 13.9 µM | 18.8 µM | inactive | 19.4 µM |  |  | 
7 | C=C(C)[C@@H]1CC[C@]2([C@H](O)CC(=O)OCC)CC[C@]3(C)[C@H](CC[C@@H]4[C@@]5(C)CC[C@H](OC(C)=O)C(C)(C)[C@@H]5CC[C@]43C)[C@@H]12 | inactive |  | inactive |  |  | inactive |  |  |  | inactive | inactive |  | inactive | 21 µM | 13 µM | 23.5 µM |  | 18.7 µM | 16.5 µM | 27.3 µM | IC50 (A549 [23]): 28.2 µM; IC50 (HT-29 [19]): 21.8 µM
8 | C=C(C)[C@@H]1CC[C@]2([C@H]3CO3)CC[C@]3(C)[C@H](CC[C@@H]4[C@@]5(C)CC[C@H](O)C(C)(C)[C@@H]5CC[C@]43C)[C@@H]12 | inactive |  | inactive | inactive | inactive | inactive |  |  |  |  |  | inactive |  |  | 20.3 µM |  |  | 23.5 µM | 24.6 µM | 28.6 µM | IC50 [17]: 20.1 µM; IC50 (HT-29 [19]): 18.2 µM; IC50 (SW480 [20]): 16.8 µM; IC50 (8505C [21]): 24.3 µM; IC50 [22]: 24.7 µM
9 | C=C(C)[C@@H]1CC[C@]2([C@H](O)[C@H]3CCOC3=O)CC[C@]3(C)[C@H](CC[C@@H]4[C@@]5(C)CC[C@H](OC(C)=O)C(C)(C)[C@@H]5CC[C@]43C)[C@@H]12 |  |  |  |  |  |  |  |  | inactive |  |  |  |  | 12.4 µM | 10.7 µM | 18.5 µM |  | 11.7 µM | 8.3 µM | 11.7 µM | IC50 [15]: 17.9 µM; IC50 [17]: 16.8 µM; IC50 (FaDu [24]): 17.5 µM; IC50 (A549 [23]): 21.1 µM; IC50 (DLD-1 [25]): 17.4 µM; IC50 (SW480 [20]): 16.4 µM; IC50 (8505C [21]): 22.2 µM; IC50 [22]: 17.4 µM

From ChEMBL document CHEMBL1159047, “Synthesis and biological evaluation of antitumour-active betulin derivatives” (Bioorg Med Chem, 2010)
